UCH37 DUB inh: human UCH37 deubiquitinating enzyme inhibition; inhibition, % (no concentration beside the values); Q9Y5K5; actives 0.33% (n = 330,000); AID 588478; purified proteasome/UCH37, Ub-AMC cleavage fluorescence;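 active = mean inhibition over replicate wells above about 20%, limit read from the data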;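 also: 0% = compound-free wells with enzyme and 100% = wells lacking proteasome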
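Signal – fluorescence, ex 355 nm, em 460 nm · System – Proteasome-bound UCH37 · Input – 0.15 nM proteasome as dispensed · Timing – 30 min preincubation with enzyme, 25 min cleavage at room temperature · Read-out basis – percent inhibition of cleavage signal versus uninhibited and no-proteasome wells · Medium – Tris-HCl pH 7.4 with ATP-MgCl2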
GRIN3A LBD mod: modulates the human NR3A ligand-binding domain. NR3A LBD differential scanning fluorimetry, Tm shift; 0% = protein alone, 100% = glycine-bound protein. Tm shift relative to glycine control, % at 25 µM. actives 2.5% (n = 340,000);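 active = melting temperature shift of at least 10% of the positive control shift, at one fixed dose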
pPAFAH inh: inhibitors of human plasma PAF acetylhydrolase (pPAFAH). actives 1.5% (n = 330,000). Q13093. inhibition, % at 3.39 µM. AID 463082. recombinant pPAFAH, FP-rhodamine probe fluorescence polarization;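 active = inhibition above the mean inhibition across the screen plus 3 SD, cut at about 25% in these data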;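 also: inhibitors block binding of the rhodamine activity-based probe so polarization drops; 0% = enzyme with DMSO and 100% = wells lacking pPAFAH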
Target sequence (Q13093 whole entry, looked up): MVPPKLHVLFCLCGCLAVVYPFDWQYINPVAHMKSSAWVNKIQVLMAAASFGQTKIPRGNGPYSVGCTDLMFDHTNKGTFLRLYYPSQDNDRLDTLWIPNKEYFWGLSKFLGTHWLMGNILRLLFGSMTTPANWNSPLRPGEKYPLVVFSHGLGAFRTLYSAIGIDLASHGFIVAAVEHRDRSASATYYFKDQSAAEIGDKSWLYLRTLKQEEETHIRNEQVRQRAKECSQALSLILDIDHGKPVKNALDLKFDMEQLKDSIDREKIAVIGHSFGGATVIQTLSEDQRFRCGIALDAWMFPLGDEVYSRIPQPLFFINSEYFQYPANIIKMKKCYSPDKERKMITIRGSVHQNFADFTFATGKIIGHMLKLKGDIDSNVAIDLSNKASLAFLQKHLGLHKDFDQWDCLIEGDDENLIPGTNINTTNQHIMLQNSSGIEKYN
PAFAH2 FP inh: inhibitors of human PAFAH2; recombinant PAFAH2, FP-rhodamine activity probe, fluorescence polarization; inhibition, % at 3.39 µM; Q99487; actives 0.99% (n = 340,000); AID 492956;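 active = inhibition above the mean over all tested compounds plus 3 SD, cut at about 30% in these data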;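 also: inhibitors block probe labeling of enzyme so polarization drops; 0% = enzyme with DMSO and 100% = wells lacking PAFAH2 protein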
PAFAH1B2 inh: blocks human PAF acetylhydrolase 1b catalytic subunit 2 | recombinant PAFAH1B2, FP-rhodamine activity probe, fluorescence polarization | AID 492953 | inhibition, % at 3.39 µM | actives 1.2% (n = 340,000) | P68402;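 active = inhibition above the mean of all tested compounds plus 3 SD, cut at about 24% in these data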;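 also: 0% = enzyme with DMSO and 100% = wells lacking PAFAH1B2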
PAFAH1B3 FP inh: blocks human PAF acetylhydrolase 1B catalytic subunit 3; Q15102; recombinant PAFAH1B3, FP-rhodamine probe, fluorescence polarization; inhibition, % at 3.39 µM; actives 0.28% (n = 340,000);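 active = inhibition above the screen-wide average of all tested compounds plus 3 SD, cut at about 25% in these data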;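 also: 0% = enzyme with DMSO only and 100% = wells lacking PAFAH1B3 protein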
* marks the source's active call; other numbers are inactive results; x = no result shown. In the library only some 4.8% were active in any assay of this set; here they are far more common.

SMILES	UCH37 DUB inh	GRIN3A LBD mod	pPAFAH inh	PAFAH2 FP inh	PAFAH1B2 inh	PAFAH1B3 FP inh
Nc1ccc2nc(-c3cccc(-c4nc5ccc(N)cc5[nH]4)c3)[nH]c2c1	-8.0	x	6.0	6.7	24.3*	30.5*
N#CC(=C(O)C(F)(F)F)c1nnc2n1CCCCC2	0.1	x	x	x	x	x
O=C(COC(=O)c1cc(-c2cccs2)nn1-c1ccccc1)Nc1ccc(F)c([N+](=O)[O-])c1	-0.6	5.9	25.4*	36.0*	-6.4	-15.5
CCCCCCC1CC(CSc2ncn[nH]2)OC1=O (stereo not given)	0.9	14.9*	7.9	0.0	5.3	-1.3
Cc1cc2nc(-c3ccccc3O)[nH]c2cc1C	-210.6	26.7*	x	-7.1	-1.3	4.9
COc1ccccc1NC(=O)COc1ccc(C=NNS(=O)(=O)c2ccc(C)cc2)cc1	3.7	x	x	x	x	x
Cc1nnc(SCc2ccc(Cl)cc2Cl)[nH]c1=O	4.2	-1.5	20.8	12.0	27.4*	6.0
O=S(=O)(c1cccc(-c2nc3n(n2)Cc2ccccc2-3)c1)N1CCCC1	3.0	13.0*	-7.0	8.0	-2.1	13.3
Oc1ccccc1-c1n[nH]c(-c2ccccc2O)n1	x	22.7*	x	1.4	-6.0	17.9
COc1cc(C=O)ccc1OCCSc1ccc(Cl)cc1	3.0	1.7	20.9	0.7	55.5*	1.4
Cc1nc(NS(=O)(=O)c2ccccc2)sc1NC(=O)Nc1ccc(Cl)cc1	4.3	7.7	33.7*	4.6	4.4	8.1
CC(=NOCc1ccc(C#N)cc1)c1cc2ccccc2o1	2.2	x	x	x	x	x
COc1ccc2oc(C(=O)N(C)Cc3ccc(OC(F)F)cc3)c(C)c2c1	-0.7	12.6*	4.0	-1.2	-6.8	-9.7
Cc1ccc(C(=O)C=Cc2cccc(C)c2)cc1	1.8	1.5	x	6.3	4.5	9.2
C/C(=N\NC(=O)c1ccc(O)cc1)c1ccc2c(c1)Nc1ccccc1S2	x	20.6*	12.2	12.5	3.9	23.2
CCN(CC(=O)Nc1ccc(OC)cc1)C(=O)c1ccc2[nH]c3c(c2c1)CC(C)CC3 (stereo not given)	0.3	-3.0	4.5	3.9	27.2*	3.3
CNS(=O)(=O)c1cccc(C(=O)OCC(=O)C23CC4CC(CC(C4)C2)C3)c1	3.3	-18.8	6.5	45.6*	30.2*	0.6
CC(C)[C@H](N)C(=O)NC[C@H](CC(=O)NCC1CCC(C(=O)O)CC1)c1ccc(Cl)cc1 (stereo not given in full)	2.1	x	x	x	x	x
Oc1ccc(N=Cc2ccc(-c3cccs3)s2)cc1	-264.6	27.1*	21.6	8.9	14.5	15.8
COc1ccc(C(NC(=O)/C=C/c2ccco2)c2ccc(OC)cc2)cc1	0.1	-0.6	26.6*	3.6	0.4	-0.5
Cc1ccc(S(=O)(=O)Nc2ccc(NC(=O)Nc3cccc(C(F)(F)F)c3)cc2)cc1	4.6	37.5*	-1.4	-52.7	7.0	3.3
Cc1cc(C=NN2CCN(C)CC2)c(C)n1-c1ccc(Cl)cc1	0.1	x	x	x	x	x
CC(=O)OCc1c(C(F)(F)F)nn(C)c1SCc1ccc(Cl)cc1	-2.0	0.8	1.7	1.7	29.5*	3.5
Cc1cc(C)cc(NC(=S)Nc2ccc3cn[nH]c3c2)c1	1.3	14.7*	4.5	8.6	1.2	9.9
C=CCOc1ccc(C2OC34CCCCC3C(C#N)(C#N)C2(C#N)C(=N)O4)cc1 (stereo not given)	-10.7	-0.4	10.0	56.2*	42.3*	50.9*
Cc1nc(C(F)(F)F)c(C(=O)NN=C(N)c2ccccn2)s1	3.7	x	x	x	x	x
CCOc1ccc(C=NNC(=O)c2cc3c(OC)cc(OC)cc3[nH]2)cc1OC	-79.3	x	x	x	x	x

Compound activity deposited in PubChem by several laboratories.
